pIC50: −log10 of the molar value.
What was measured:
HBL-100 [1] = test: Cytotoxicity against human HBL100 cells after 72 hrs by MTT assay; type: functional, cell-based; conditions: HBL-100, 72 h
Method in brief: (§1)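 MDA-MB-231 breast cancer or HBL-100 non-malignant breast epithelial cells: freshly trypsinized cells seeded at 8000 per well, with compound added from DMSO-diluted stock. After 72 h, attached cells were given MTT (0.5 mg/mL, 1 h) and solubilized in DMSO.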

[2] = Antiaggregatory activity in human platelets assessed as inhibition of thrombin-induced platelet aggregation preincubated for 3 mins before thrombin challenge by turbidimetry analysis; type: functional, cell-based
Method in brief: (§2)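 Washed platelets from ACD-anticoagulated blood of drug-free healthy volunteers, resuspended at 3 × 10⁸/ml in Tyrode's solution with Ca²⁺ 2 mM, glucose 11.1 mM and BSA 3.5 mg/ml. Platelets were stirred at 1200 rpm and 37 °C for 3 min with DMSO (0.5%, vehicle) or compound, then the inducer was added. Aggregation was read by light-transmission aggregometry. IC50 is the mean of two independent experiments (TPA lines n = 3).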

MDA-MB-231 [3] = test: Cytotoxicity against human MDA-MB-231 cells at 20 uM after 72 hrs by MTT assay; type: functional; conditions: MDA-MB-231, 72 h
[4] = Antiaggregatory activity in human platelets assessed as inhibition of collagen-induced platelet aggregation preincubated for 3 mins before collagen challenge by turbidimetry analysis; type: functional, cell-based; method in brief: as §2
MDA-MB-231 [5] = test: Cytotoxicity against human MDA-MB-231 cells after 72 hrs by MTT assay; type: functional, cell-based; conditions: MDA-MB-231, 72 h; method in brief: as §1
HBL-100 [6] = test: Cytotoxicity against human HBL100 cells at 20 uM after 72 hrs by MTT assay; type: functional; conditions: HBL-100, 72 h
[7] = system: Integrin alpha-IIb/beta-3 (Homo sapiens); test: Inhibition of glycoprotein 2b/3a activation in human platelets assessed as inhibition of thrombin-induced PAC-1 binding preincubated for 3 mins before thrombin challenge after 15 mins by flow cytometry; conditions: 0.25 h
[8] = Antiaggregatory activity in human platelets assessed as inhibition of A23187-induced platelet aggregation preincubated for 3 mins before A23187 challenge by turbidimetry analysis; type: functional, cell-based; method in brief: as §2
[9] = Antiaggregatory activity in human platelets assessed as inhibition of TPA-induced platelet aggregation preincubated for 3 mins before TPA challenge by turbidimetry analysis; type: functional, cell-based; method in brief: as §2

Row | SMILES | pIC50 (HBL-100 [1]) | pIC50 [2] | inhibition at 20 µM (MDA-MB-231 [3]) [%] | pIC50 [4] | pIC50 (MDA-MB-231 [5]) | inhibition at 20 µM (HBL-100 [6]) [%] | Activity [7] | pIC50 [8] | pIC50 [9]
1 | COc1cc(/C=C/[N+](=O)[O-])ccc1OC(=O)c1ccc(F)c(F)c1F | < 4.70 | 4.64 | 3.7 | 5.57 | < 4.70 | 1.1 | – | – | –
2 | COc1cc(/C=C/[N+](=O)[O-])ccc1OC(=O)c1ccccc1Br | < 4.70 | 5.27 | 8.3 | 5.70 | < 4.70 | 10 | – | – | –
3 | COc1cc(/C=C/[N+](=O)[O-])ccc1OC(=O)c1cccc(C(F)(F)F)c1 | < 4.70 | 5.48 | 34.9 | 5.77 | < 4.70 | 12.5 | – | – | –
4 | COc1cc(/C=C/[N+](=O)[O-])ccc1OC(=O)c1ccc(C)cc1 | < 4.70 | 5.57 | 7.9 | 5.70 | < 4.70 | 8 | – | – | –
5 | COc1cc(/C=C/[N+](=O)[O-])ccc1OC(=O)c1ccc(C(C)(C)C)cc1 | < 4.70 | 6.22 | 2.5 | 6.22 | < 4.70 | -2.1 | Dose-dependent effect | 5.96 | 5.46
6 | COc1cc(/C=C/[N+](=O)[O-])ccc1OC(=O)c1cccc(F)c1F | < 4.70 | 5.48 | 25.5 | 5.80 | < 4.70 | 4.1 | – | – | –
7 | COc1cc(/C=C/[N+](=O)[O-])ccc1OC(=O)c1ccc(F)cc1F | < 4.70 | 5.52 | 18.5 | 5.70 | < 4.70 | 16 | – | – | –
8 | COc1cc(/C=C/[N+](=O)[O-])ccc1OC(=O)c1cccc(Cl)c1Cl | < 4.70 | 6.15 | -4.9 | 6.22 | < 4.70 | 11.5 | Dose-dependent effect | 5.48 | 5.28
9 | COc1cc(/C=C/[N+](=O)[O-])ccc1OC(=O)c1ccc(Cl)c(Cl)c1 | < 4.70 | 6.00 | 9.4 | 5.74 | < 4.70 | 15.2 | – | – | –
